According to ChEMBL document CHEMBL2311403, “Design and synthesis of potent inhibitor of apoptosis (IAP) proteins antagonists bearing an octahydropyrrolo[1,2-a]pyrazine scaffold as a novel proline mimetic” (J Med Chem, 2013):

Columns and labels:
[1] = Clearance in mouse liver microsomes at 1 umol/l after 20 mins by LC/MS/MS analysis
[2] = Oral bioavailability in BALB/cAJcl mouse at 10 mg/kg by LC/MS/MS analysis; format: ADME, organism-based; conditions: in vivo
In short: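 Female BALB/cAJcl mice, seven weeks old, were dosed orally at 10 mg/kg and intravenously at 1 mg/mL/kg. Plasma compound concentrations were measured by LC/MS/MS.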

[3] = Clearance in human liver microsomes at 1 umol/l after 20 mins by LC/MS/MS analysis
MDA-MB-231 [4] = experiment: Growth inhibition of human MDA-MB-231 cells assessed as cell viability after 3 days by CellTitre-Glo Luminescent assay; format: functional; conditions: MDA-MB-231, 72 h
[5] = Lipophilicity, log D of the compound at pH 7.4; conditions: buffer
[6] = Permeability of the compound by PAMPA; format: ADME; conditions: read-out: permeability
Mus musculus = experiment: Toxicity in athymic nude BALB/cAJcl mouse xenografted with human MDA-MB-231 cells expressing luciferase gene at 30 mg/kg, po bid measured on day 14; format: organism-based; set-up: dose 30 mg/kg, route oral; conditions: in vivo
MDA-MB-231 [7] = experiment: Antitumor activity against human MDA-MB-231 cells expressing luciferase gene xenografted in athymic nude BALB/cAJcl mouse assessed as tumor growth inhibition at 100 mg/kg, po bid measured on day 14 relative to control; format: functional
MDA-MB-231 [8] = experiment: Antitumor activity against human MDA-MB-231 cells expressing luciferase gene xenografted in po dosed athymic nude BALB/cAJcl mouse assessed as tumor regression administered bid measured on day 14; format: functional, organism-based
MDA-MB-231 [9] = experiment: Antitumor activity against human MDA-MB-231 cells expressing luciferase gene xenografted in athymic nude BALB/cAJcl mouse assessed as tumor growth inhibition at 30 mg/kg, po bid measured on day 14 relative to control; format: functional

Row | Compound | microsomal CLint at 20 min, 1 µM [1] [µL/min/mg] | bioavailability [2] [%] | microsomal CLint at 20 min, 1 µM [3] [µL/min/mg] | GI50 (MDA-MB-231 [4]) [nM] | logD [5] | Papp [6] [×10⁻⁶ cm/s] | Activity (Mus musculus) | T/C (MDA-MB-231 [7]) [%] | Activity (MDA-MB-231 [8]) | T/C (MDA-MB-231 [9]) [%]
1 | CN[C@@H](C)C(=O)N[C@H](C(=O)N1C[C@H]2CCCN2C[C@H]1C(=O)N[C@H](C)c1ccccc1)C1CCCCC1 | 115 | 63 | 82 | 20 |  |  |  |  |  | 
2 | CN[C@@H](C)C(=O)N[C@H](C(=O)N1C[C@H]2CCCN2C[C@H]1C(=O)N[C@@H]1CCOc2ccccc21)C1CCOCC1 | 21 | 12 | 15 | 20 | 1.75 |  |  |  |  | 
3 | CN[C@@H](C)C(=O)N[C@H](C(=O)N1C[C@H]2CCCN2C[C@H]1C(=O)N[C@@H]1CCOc2ccccc21)C1CCC(F)(F)CC1 | 66 | 53 | 82 | 13 | 2.43 | 0.3 |  |  |  | 
4 | CN[C@@H](C)C(=O)N[C@H](C(=O)N1C[C@H]2CCCN2C[C@H]1C(=O)N[C@H]1CCCc2ccccc21)C1CCCCC1 | 239 |  | 236 |  |  |  |  |  |  | 
5 | CN[C@@H](C)C(=O)N[C@H](C(=O)N1C[C@H]2CCCN2C[C@H]1C(=O)N[C@@H]1CCC(=O)c2ccccc21)C1CCCCC1 | 161 | 30 | 154 | 21 |  |  |  |  |  | 
6 | CN[C@@H](C)C(=O)N[C@H](C(=O)N1C[C@@H]2CCCN2C[C@H]1C(=O)N[C@@H]1CCOc2ccccc21)C1CCC(F)(F)CC1 | 2 | 13 | 38 | 15 | 1.94 |  |  |  |  | 
7 | CN[C@@H](C)C(=O)N[C@H](C(=O)N1C[C@H]2CCCN2C[C@H]1C(=O)N[C@@H]1CCC(F)(F)c2ccccc21)C1CCCCC1 | 208 | 26 | 130 | 18 |  |  |  |  |  | 
8 | CN[C@@H](C)C(=O)N[C@H](C(=O)N1C[C@H]2CCCN2C[C@H]1C(=O)N[C@@H]1CCOc2ccccc21)c1ccccc1 | 129 | 33 | 90 | 11 | 2.17 |  |  |  |  | 

Second part, led by results:

Row | microsomal CLint at 20 min, 1 µM [1] [µL/min/mg] | bioavailability [2] [%] | microsomal CLint at 20 min, 1 µM [3] [µL/min/mg] | GI50 (MDA-MB-231 [4]) [nM] | logD [5] | Papp [6] [×10⁻⁶ cm/s] | Compound | Activity (Mus musculus) | T/C (MDA-MB-231 [7]) [%] | Activity (MDA-MB-231 [8]) | T/C (MDA-MB-231 [9]) [%]
9 | 40 | 50 | 52 | 1.8 | 2.6 | 4.4 | CCO[C@@H]1C[C@@H]2CN(C(=O)[C@@H](NC(=O)[C@H](C)NC)C3CCC(F)(F)CC3)[C@H](C(=O)N[C@@H]3CCOc4ccccc43)CN2C1 | Non-toxic | -62 | Dose-dependent effect | -53
10 | 116 | 41 | 128 | 5.7 | 2.91 |  | CN[C@@H](C)C(=O)N[C@H](C(=O)N1C[C@H]2CCCN2C[C@H]1C(=O)N[C@@H]1CCOc2ccccc21)C1CCCCC1 |  |  |  | 
11 | 147 | 21 | 170 | 8 | 2.56 |  | CN[C@@H](C)C(=O)N[C@H](C(=O)N1C[C@H]2CC(F)(F)CN2C[C@H]1C(=O)N[C@@H]1CCOc2ccccc21)C1CCC(F)(F)CC1 |  |  |  | 
12 |  |  | 4 | 11 | 1.6 |  | CN[C@@H](C)C(=O)N[C@H](C(=O)N1C[C@H]2C[C@@H](O)CN2C[C@H]1C(=O)N[C@@H]1CCOc2ccccc21)C1CCC(F)(F)CC1 |  |  |  | 
13 | 232 | 6 | 218 | 6.2 |  |  | CN[C@@H](C)C(=O)N[C@H](C(=O)N1C[C@H]2CCCN2C[C@H]1C(=O)N[C@@H]1CCCc2ccccc21)C1CCCCC1.Cl.Cl |  |  |  | 
